Measurements gathered from unrelated publications.
Compare with care: the assays were run in different laboratories.
BTK: Tyrosine-protein kinase BTK (BTK, Homo sapiens, UniProt Q06187)
BTK R28H: Tyrosine-protein kinase BTK (BTK, Homo sapiens, UniProt Q06187, R28H)

Structure (SMILES) | target | assay | conditions | quantity | value
COc1ccc(F)cc1C(=O)NCc1ccc(-c2nn([C@@H](C)C(F)(F)F)c(N)c2C(N)=O)cc1 | BTK | binding, SPR | – | kon | 82000 M⁻¹ s⁻¹
Nc1nc(Nc2ccccc2)sc1C(=O)c1c(F)cccc1F | BTK | enzyme activity, inhibitor | 10 µM | remaining activity | 68%
Cc1cnc(NC2CCOCC2)nc1-n1cnc(C(=O)NC(CN)c2cc(F)cc(Cl)c2)c1 (stereo not drawn) | BTK R28H | enzyme activity, inhibitor, radiometric | 1 µM | remaining activity | 99%
CC(C)(C=C(C#N)C(=O)N1CCC[C@H]1Cn1nc(-c2ccc(Oc3ccccc3)cc2F)c2c(N)ncnc21)N1CCOCC1 | BTK | enzyme activity, inhibitor | – | KI (inactivation) | 14 nM
Cc1sc(C(=O)NC2COC2)cc1-n1cc(NC(=O)Nc2c(F)cccc2Cl)cn1 | BTK | enzyme activity, inhibitor | 10 µM | remaining activity | 87.6%
O=C(NCCCC1CCCCC1)c1ccc(CNC(=O)c2cnn(-c3ccccc3)c2C(F)(F)F)cc1 | BTK | cell-free assay, competition with immobilised ligand | 0.1 µM | remaining binding | 100%
O=C1Nc2ccc(Cl)cc2C1=Cc1cc(Cl)c(O)c(Cl)c1 | BTK | cell-free assay | 0.5 µM | remaining signal | 92.1%
Cc1cc(NC(=O)c2cccc3cc(-c4cccc5[nH]nc(N)c45)ccc23)ccc1F | BTK R28H | enzyme activity, inhibitor | 0.1 µM | activity vs control | 84%
COc1cc2c(N3CCN(C(=O)Nc4ccc(OC(C)C)cc4)CC3)ncnc2cc1OCCCN1CCCCC1 | BTK | cell-free assay | 0.5 µM | remaining signal | 102%
Cc1ccc(NC(=O)c2ccc(C)c(C(F)(F)F)c2)cc1C#Cc1nn(C2CCC(O)CC2)c2ncnc(N)c12 (stereo not drawn) | BTK | cell-free assay | 10 µM | remaining signal | 10%
CNCc1ccccc1-c1csc([C@H](C)Nc2nc(C)nc3cc(OC)c(OC)cc23)c1 | BTK | cell-free assay, competition with immobilised ligand | 1 µM | remaining binding | 89%
CN(C)C1CCN(CC#Cc2nn(C3CCCC3)c3nc(NCc4ccccc4)ncc23)C1 (stereo not drawn) | BTK | enzyme activity, inhibitor, FRET | 1 µM | inhibition | 5%
CCC(=O)N[C@H]1CC[C@@H](C(=O)N(C)c2ccc(-c3nc4ccccc4o3)cc2)C1 | BTK | cell-free assay, competition with immobilised ligand | 1 µM | remaining binding | 77%
O=C(Nc1cnn(-c2csc(C(=O)NC3COC3)c2)c1)Nc1ccccc1Cl | BTK | enzyme activity, inhibitor | 5 µM | remaining activity | 92.6%
COc1cc(Cl)c(C(=O)N[C@@H](CN[C@H]2CC[C@@H](N)CC2)Cc2ccc(C#N)cc2)cc1-c1ccc(CN[C@H](C)c2ccc(C)cc2)o1 | BTK | enzyme activity, inhibitor | 1 µM | remaining activity | 114%
COc1ccc2c(c1)O[C@@H](c1ccc(OC)c(OC)c1)C[C@H]2NC(=O)C1(c2ccc3c(c2)OC(F)(F)O3)CC1 | BTK | cell-free assay, competition with immobilised ligand | 1 µM | remaining binding | 81%
CC(C)(C)c1nc2c(s1)c1nc(N)ncc1c1ccc(NS(=O)(=O)c3c(F)cccc3F)c(F)c12 | BTK | enzyme activity, inhibitor, radiometric | 1 µM | remaining activity | 75%
Cc1cc(NC(=O)c2cccc(S(F)(F)(F)(F)F)c2)cc(-n2ccn3nc(-c4cccnc4)cc23)c1 | BTK | cell-free assay, competition with immobilised ligand | 1 µM | remaining binding | 83.8%
NC(=O)[C@H]1CCN(c2ncnc(N)c2F)C[C@@H]1N1CCC[C@@H](Nc2cc(Cl)cc(C(F)(F)F)c2)C1=O | Tyrosine-protein kinase BTK (BTK, Homo sapiens, UniProt Q06187, C481S) | binding in cells | – | residence time | 16 min
COc1ccc(COc2ccc(Cc3cnc(N)nc3N)cc2OC)cc1 | BTK | cell-free assay | 0.5 µM | remaining signal | 104%
C=CC(=O)N1CCC[C@@H]1Cn1nc(-c2ccc(Oc3ccccc3)cc2F)c2c(N)ncnc21 | BTK | enzyme activity, inhibitor | – | kinact/KI | 1.9e+06 M⁻¹ s⁻¹
CCC(=N\O)/C(C)=C/c1ccc(F)cc1 | BTK | cell-free assay, competition with immobilised ligand | 1 µM | remaining binding | 78%
COc1cc(Nc2cnc(C#N)c(O[C@H](C)CN(C)C)n2)ncc1-c1cnn(C)c1 | BTK | enzyme activity, inhibitor, radiometric | 10 µM | remaining activity | 60%
N#CC1(c2ccccn2)CCN(Cc2cc(C(=O)N3CCCC3)c(=O)n3ccccc23)CC1 | BTK | cell-free assay, competition with immobilised ligand | 1 µM | remaining binding | 100%
CC(C)(C)C(=O)c1sc(NC2CCCCC2)nc1N | BTK | enzyme activity, inhibitor | 10 µM | remaining activity | 79%
Cc1noc([C@H]2C[C@@H](c3ccc(C(F)(F)F)cc3)CN(C(=O)N3CCS(=O)(=O)C3)C2)n1 | BTK | cell-free assay, competition with immobilised ligand | 1 µM | remaining binding | 96%
FC(F)c1nc2ccccc2n1-c1nc(N2CCOCC2)nc(N2CCOCC2)n1 | BTK | enzyme activity, inhibitor | 10 µM | remaining activity | 98%
